From PubChem BioAssay
CHO parental Ca: counter-screen for OX1R antagonists: effect in parental CHO cells; inhibition, % at 5.6 µM; hit rate 0.63% among 330,000; parental CHO-K1, ATP-induced calcium, Fluo-8 fluorescence;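 active means inhibition above that plate's mean sample inhibition plus 3 SD, cut at about 26% in these data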;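 further: 0% = ATP-challenged DMSO wells and 100% = DMSO wells without ATP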
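Material – parental CHO cells · Reagent – ATP stimulus · Compound – single nominal dose of 5.6 µM per compound · Detection – Fluo-8 fluorescence · Read-out basis – percent inhibition of calcium signal · Controls – ATP-challenged DMSO wells low, unchallenged DMSO wells high · Repeats – no replicates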
OXTR potentiator: potentiates the human oxytocin receptor response. P30559. CHO-OTR cells, Fluo-8 calcium fluorescence, potentiator mode; 0% = oxytocin EC15, 100% = EC100. activation, % at 3 µM. hit rate 0.061% among 320,000. AID 2445;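 active means activation above that plate's cutoff, the mean activation of tested compounds plus 3 SD, cut at about 6.6% in these data, passing the limit was not always enough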;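 further: 100% uses oxytocin at 75 nM as the full agonist control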
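Assay system: CHO cell line stably expressing human OTR. Reagent: EC15 oxytocin agonist. Dosing: single dose, 3.0 µM nominal final compound concentration. Timing: compound 6 min at room temperature before oxytocin, 100 s read. Signal: kinetic Fluo-8 calcium fluorescence. Controls: oxytocin EC15 low and EC100 high.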
OXTR ag: activates the human oxytocin receptor | CHO-OTR cells, Fluo-8 calcium fluorescence; normalized: DMSO 0%, oxytocin 100% | activation, % at 3 µM | hit rate 0.32% among 320,000 | AID 2435;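 active means activation above the mean of all tested compounds plus 3 SD, cutoff set per screening run, cut at about 20% in these data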;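 further: peak over basal fluorescence ratio from a 100 s FLIPR kinetic read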
OX1R antag-1: OX1R (human) antagonism. AID 485270. hit rate 1.8% among 330,000. OX1R-expressing cells, FRET antagonist read-out. O43613. inhibition, % at 6.6 µM; in the data active means inhibition mostly above about 38%, no sharp cut-off; inactive means mostly below about 40%;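 further: 0% = agonist challenge alone and 100% = reference antagonist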
Target sequence (O43613 whole entry, looked up): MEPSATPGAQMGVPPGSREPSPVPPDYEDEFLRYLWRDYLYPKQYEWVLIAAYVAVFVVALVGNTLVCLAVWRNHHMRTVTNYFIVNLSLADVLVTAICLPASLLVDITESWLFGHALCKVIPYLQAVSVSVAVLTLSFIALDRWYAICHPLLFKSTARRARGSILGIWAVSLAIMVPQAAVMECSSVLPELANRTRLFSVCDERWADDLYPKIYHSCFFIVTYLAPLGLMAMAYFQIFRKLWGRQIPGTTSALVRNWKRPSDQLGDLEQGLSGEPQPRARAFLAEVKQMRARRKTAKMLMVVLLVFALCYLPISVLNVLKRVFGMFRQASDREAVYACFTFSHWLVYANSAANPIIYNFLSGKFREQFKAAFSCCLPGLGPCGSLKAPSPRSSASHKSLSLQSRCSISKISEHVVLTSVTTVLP
OX1R antag-2: antagonists of human orexin 1 receptor; O43613; CHO/OX1R cells, Fluo-8 calcium fluorescence, orexin A; inhibition, % at 5 µM; hit rate 0.43% among 330,000;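 active means inhibition above its plate's threshold, mean inhibition of all tested compounds on the plate plus 3 SD, cut at about 37% in these data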;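 further: 0% = orexin A challenge wells and 100% = SB-334867-A antagonist wells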
V1R ag counter: activates human V1a receptor in oxytocin agonist counter-screen | P37288 | CHO-V1R cells, Fluo-8 calcium fluorescence, agonist mode; 0% DMSO, 100% 3 nM vasopressin | activation, % at 3 µM | hit rate 0.25% among 320,000;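 active means activation above the mean activation of all tested compounds plus 3 SD, per screening run, cut at about 20% in these data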;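 further: signal is peak over basal fluorescence ratio across a 100 second FLIPR read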
* hit, by the source's call. This is a sample that favours compounds with a hit; in the whole collection about 2.6% have one here.

Results for CCc1ccc(-n2cccc2/C=C2/C(=N)N3C(=NC2=O)SN=C3S(C)(=O)=O)cc1 ?
CHO parental Ca: -3; OXTR potentiator: -9; OXTR ag: 0; OX1R antag-1: 66*; OX1R antag-2: -1; V1R ag counter: 0

How did CCN(Cc1ccccc1)C(=O)C(C)OC(=O)c1cc(S(=O)(=O)Nc2c(C)n(C)n(-c3ccccc3)c2=O)ccc1C (stereo not given) do in these assays?
CHO parental Ca: -24; OXTR potentiator: -5; OXTR ag: -2; OX1R antag-1: 23; OX1R antag-2: -25; V1R ag counter: -1

How did COc1ccc(CC(=O)Nc2ccncc2Cl)cc1 do in these assays?
CHO parental Ca: 35*; OXTR potentiator: -17; OXTR ag: 10; OX1R antag-1: 30; OX1R antag-2: 18; V1R ag counter: 9

Results for Cn1nc(C(F)(F)F)c(CO)c1Sc1ccc(F)cc1 ?
CHO parental Ca: 29*; OXTR potentiator: 2; OXTR ag: -1; OX1R antag-1: 15; OX1R antag-2: -2; V1R ag counter: 0

What do the screens show for `CCN(CC(=O)Nc1c(F)cccc1F)C(=O)C(C)SCc1nc2sc(C)c(C)c2c(=O)[nH]1` (stereo not given)?
CHO parental Ca: -14; OXTR potentiator: -5; OXTR ag: -1; OX1R antag-1: 67*; OX1R antag-2: -15; V1R ag counter: 0

What do the screens show for `COc1ccc(/C(C)=N/NC(=O)c2nnn(-c3nonc3N)c2CN(C)c2ccccc2)cc1`?
CHO parental Ca: -18; OXTR potentiator: -7; OXTR ag: 3; OX1R antag-1: 45; OX1R antag-2: 29; V1R ag counter: 2

Results for Cc1c(NS(=O)(=O)c2cccc(C(=O)O)c2)c(=O)n(-c2ccccc2)n1C ?
CHO parental Ca: -9; OXTR potentiator: 5; OXTR ag: 2; OX1R antag-1: 1; OX1R antag-2: -13; V1R ag counter: 2

Results for CCn1nc(C(C)C)cc1C(=O)N1CCCC(CO)(Cc2ccc(F)cc2F)C1 (stereo not given) ?
CHO parental Ca: -21; OXTR potentiator: -16; OXTR ag: 3; OX1R antag-1: 44*; OX1R antag-2: 3; V1R ag counter: 5

Results for Cc1sc2nc(CSC(C)C(=O)N(C)CC(=O)Nc3ccccc3C(F)(F)F)[nH]c(=O)c2c1C (stereo not given) ?
CHO parental Ca: -23; OXTR potentiator: -5; OXTR ag: 0; OX1R antag-1: 71*; OX1R antag-2: 7; V1R ag counter: 2

Results for CCOc1ccccc1NC(=O)c1ccc2[nH]c(C)c(C)c2c1 ?
CHO parental Ca: -22; OXTR potentiator: -18; OXTR ag: -1; OX1R antag-1: 73*; OX1R antag-2: -16; V1R ag counter: 0

How did O=C1CCC(C(=O)N2CCCCCC2)CN1CCc1ccc(Cl)cc1 (stereo not given) do in these assays?
CHO parental Ca: -13; OXTR potentiator: 12; OXTR ag: 0; OX1R antag-1: 1; OX1R antag-2: 7; V1R ag counter: 2

What do the screens show for `Cc1ccc(S(=O)(=O)Nc2cccc(-c3ccc(N4CCCCCC4)nn3)c2)cc1`?
CHO parental Ca: -5; OXTR potentiator: -3; OXTR ag: -1; OX1R antag-1: 0; OX1R antag-2: -8; V1R ag counter: 1

How did Cc1cc(C(F)(F)F)n2[nH]c(=O)c(N=Nc3ccccc3)c2n1 do in these assays?
CHO parental Ca: -5; OXTR potentiator: 2; OXTR ag: 0; OX1R antag-1: 14; OX1R antag-2: -12; V1R ag counter: 0

What do the screens show for `CN1C(=O)NC(c2cccc(F)c2)C2=C1CC(C)(C)CC2=O` (stereo not given)?
CHO parental Ca: -3; OXTR potentiator: -2; OXTR ag: 0; OX1R antag-1: -10; OX1R antag-2: -6; V1R ag counter: 5

How did C#CCOc1c(/C=C\c2nc(O)c([N+](=O)[O-])c(=O)[nH]2)cc(Br)cc1OC do in these assays?
CHO parental Ca: 2; OXTR potentiator: 3; OXTR ag: 0; OX1R antag-1: 53*; OX1R antag-2: 1; V1R ag counter: 0

How did Cn1c2ccccc2c2cc(/C=N/NC(=O)c3cc(O)cc(O)c3)ccc21 do in these assays?
CHO parental Ca: -8; OXTR potentiator: -2; OXTR ag: -2; OX1R antag-1: 74*; OX1R antag-2: 14; V1R ag counter: 4

Results for C=CCn1c(SCC(=O)c2cccs2)nc2sc(CC)cc2c1=O ?
CHO parental Ca: 56*; OXTR potentiator: -6; OXTR ag: 6; OX1R antag-1: 34; OX1R antag-2: 51*; V1R ag counter: 4

How did N=c1c(C(=O)NCc2ccco2)cc2c(=O)n3ccccc3nc2n1Cc1ccc(Cl)cc1 do in these assays?
CHO parental Ca: -13; OXTR potentiator: -10; OXTR ag: -2; OX1R antag-1: 58; OX1R antag-2: -22; V1R ag counter: 0

How did O=C(CCS(=O)(=O)c1cccc2nsnc12)N1CC(=O)N(CCc2ccccc2)C(=O)C1 do in these assays?
CHO parental Ca: -24; OXTR potentiator: -20; OXTR ag: 2; OX1R antag-1: 53*; OX1R antag-2: -4; V1R ag counter: 3

Results for COc1cc(/C=C/c2ccc3cccc(OC)c3n2)c(OC(C)=O)c([N+](=O)[O-])c1 ?
CHO parental Ca: -10; OXTR potentiator: -10; OXTR ag: -2; OX1R antag-1: 59*; OX1R antag-2: -30; V1R ag counter: -1

What do the screens show for `C1=C(c2ccccc2)CCN(c2ncnc3nc[nH]c23)C1`?
CHO parental Ca: 0; OXTR potentiator: -7; OXTR ag: 0; OX1R antag-1: 50*; OX1R antag-2: -16; V1R ag counter: 1

What do the screens show for `N#CC1=C(N)Nc2ncnn2C1c1ccc([N+](=O)[O-])cc1` (stereo not given)?
CHO parental Ca: 5; OXTR potentiator: -6; OXTR ag: 1; OX1R antag-1: 69*; OX1R antag-2: -30; V1R ag counter: 0

How did Cc1cc(C)nc(NS(=O)(=O)c2ccc(NC(=O)C3(c4ccc([N+](=O)[O-])cc4)CCCC3)cc2)n1 do in these assays?
CHO parental Ca: 12; OXTR potentiator: -7; OXTR ag: 22*; OX1R antag-1: 5; OX1R antag-2: 17; V1R ag counter: 22*

How did CC(C)Nc1ncnc2ccc(Br)cc12 do in these assays?
CHO parental Ca: 29*; OXTR potentiator: -5; OXTR ag: 14; OX1R antag-1: 25; OX1R antag-2: 19; V1R ag counter: 9

How did COc1cccc(/C=N/NC(=O)c2c(-c3ccccc3)noc2C)c1OC do in these assays?
CHO parental Ca: -21; OXTR potentiator: -5; OXTR ag: 0; OX1R antag-1: 23; OX1R antag-2: -22; V1R ag counter: 3

How did CN(C)C(/C=C/Nc1ccc(C#N)cc1)=C(C#N)C#N do in these assays?
CHO parental Ca: -3; OXTR potentiator: -3; OXTR ag: 1; OX1R antag-1: 14; OX1R antag-2: -1; V1R ag counter: 0

Results for CSc1ccccc1NC(=O)c1cc(-c2cccs2)on1 ?
CHO parental Ca: -8; OXTR potentiator: -8; OXTR ag: 1; OX1R antag-1: 54*; OX1R antag-2: -10; V1R ag counter: 2
